Assay results of several laboratories.
Protocols differ between the studies behind these lines.
Target: Serine/threonine-protein kinase VRK2 (VRK2, Homo sapiens, UniProt Q86Y07)

| SMILES | read-out | technique | concentration | remaining binding [%] |
| --- | --- | --- | --- | --- |
| CNC(=O)[C@@H]1CC[C@@H](n2c(-c3ccc4cnccc4c3)nc3ccc(C(=O)NCc4cccc(C(N)=O)c4)cc32)C1 | binding | competition with immobilised ligand | 1 µM | 100 |
| CN(C)c1nccc(-c2cnn3ncccc23)n1 | binding |  | 1 µM | 80 |
| CN([C@@H]1CCc2c(CC(=O)O)c3cc(S(C)(=O)=O)ccc3n2C1)S(=O)(=O)c1ccc(F)cc1 | cell-free assay | competition with immobilised ligand | 1 µM | 94 |
| O=C(NCCCN1CCOCC1)c1ccc(Nc2ncc(Cl)c(-c3ccc(Cl)s3)n2)cc1 | binding | competition with immobilised ligand | 1 µM | 64 |
| O=C(Nc1c[nH]nc1C(=O)NC1CCNCC1)c1cc(F)cc(F)c1 | binding | competition with immobilised ligand | 1 µM | 100 |
| CCCNc1nc(C#Cc2ccc(Cl)s2)nc2c1ncn2[C@H]1[C@H](O)[C@H](O)[C@]2(C(=O)NC)C[C@H]12 | binding | competition with immobilised ligand | 10 µM | 31 |
| C=CC(=O)N1CCC(C(=O)NCC(=O)N2CCN(c3nc(-c4cnc(N)nc4C(F)F)nc(N4CCOCC4)n3)CC2)CC1 | binding | competition with immobilised ligand | 1 µM | 93 |
| C[C@H]1CCN(c2nccc(-c3cnn4ncccc34)n2)C1 | binding |  | 1 µM | 81 |
| NS(=O)(=O)c1cc(NC(=O)Cc2ccccc2)ccc1Oc1cccc(Cl)c1 | cell-free assay | competition with immobilised ligand | 1 µM | 100 |
| N[C@H]1CCN(c2nccc(-c3cnn4ncccc34)n2)C1 | binding |  | 1 µM | 83 |
| Cc1noc([C@H]2C[C@@H](c3ccc(C(F)(F)F)cc3)CN(C(=O)N3CCS(=O)(=O)C3)C2)n1 | cell-free assay | competition with immobilised ligand | 1 µM | 91 |
| FC(F)(F)Oc1cccc(-c2cnc3ccc(-c4ccncc4)nn23)c1 | binding | competition with immobilised ligand | 5 µM | 75 |
| COc1ccnn2ncc(-c3ccnc(N(C)C)n3)c12 | binding |  | 1 µM | 100 |
| CC(C)CC(=O)N1CCc2nc(-c3ccc(Br)cc3)nc(N(C)Cc3ccccc3)c2C1 | cell-free assay | competition with immobilised ligand | 0.1 µM | 77 |
| c1cnn2ncc(-c3ccnc(N4CCC45COC5)n3)c2c1 | binding |  | 1 µM | 74 |
| O=C(NCCCN1CCOCC1)c1ccc(Nc2nccc(-c3cc4ccccc4s3)n2)cc1 | binding | competition with immobilised ligand | 1 µM | 100 |
| COc1ncc2cc3ccccc3nc2c1C#N | cell-free assay | competition with immobilised ligand | 5 µM | 98 |
| CC(=O)C1=C(C)N(c2cccc(C(F)(F)F)c2)C(=O)N[C@@H]1c1ccc(C#N)nc1 | cell-free assay | competition with immobilised ligand | 1 µM | 77.6 |
| CN(CCCC(F)(F)F)c1nccc(-c2cnn3ncccc23)n1 | binding |  | 1 µM | 100 |
| O=C(c1ccc(Nc2ncc(Cl)c(-c3cc4ccccc4s3)n2)cc1)N1CCC(N2CCCC2)CC1 | binding | competition with immobilised ligand | 1 µM | 70 |
| CNC(=O)Nc1ccc2c(c1)CC[C@@]21OC(=O)N(CC(=O)N(Cc2ccc(F)cc2)[C@@H](C)C(F)(F)F)C1=O | cell-free assay | competition with immobilised ligand | 1 µM | 91 |
| COc1cnc(Nc2cccc(S(N)(=O)=O)c2)nc1N1CCN(c2ccccc2)CC1 | binding | competition with immobilised ligand | 1 µM | 69 |
